Data as given in ChEMBL document CHEMBL1140224, “Dihydrofuro[3,4-c]pyridinones as inhibitors of the cytolytic effects of the pore-forming glycoprotein perforin” (J Med Chem, 2008).
Active and inactive are the calls of the source. No cut-off for these calls is given here.

Legend:
[1] = Cytotoxicity against human KHYG-1 cells assessed as cell viability upto 20 uM after 24 hrs by trypan blue exclusion assay; format: cell-based; conditions: read-out: Activity
In short: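 KHYG-1 cells at 4 × 10^5 cells/ml in RPMI + 0.1% BSA, compound up to 20 µM added for 20 min at RT. RPMI 0.1% BSA added in place of targets, 4 h at 37 °C, then washed ×3 and held 18 to 24 h at 37 °C in complete medium. Trypan blue read: clear cells as percent of total. DMSO vehicle control.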

[2] = biological target: T1, Perforin-1 (Homo sapiens) (UniProt P14222); test: Inhibition of human KHYG-1 NK cells delivered perforin-mediated death of human K562 cells upto 20 uM preincubated for 20 mins with KHYG-1 cells measured after 30 mins by 51Cr release assay; format: cell-based; conditions: in the assay text read “measured after 4 hrs” for “measured after 30 mins”
T1 sequence (whole entry): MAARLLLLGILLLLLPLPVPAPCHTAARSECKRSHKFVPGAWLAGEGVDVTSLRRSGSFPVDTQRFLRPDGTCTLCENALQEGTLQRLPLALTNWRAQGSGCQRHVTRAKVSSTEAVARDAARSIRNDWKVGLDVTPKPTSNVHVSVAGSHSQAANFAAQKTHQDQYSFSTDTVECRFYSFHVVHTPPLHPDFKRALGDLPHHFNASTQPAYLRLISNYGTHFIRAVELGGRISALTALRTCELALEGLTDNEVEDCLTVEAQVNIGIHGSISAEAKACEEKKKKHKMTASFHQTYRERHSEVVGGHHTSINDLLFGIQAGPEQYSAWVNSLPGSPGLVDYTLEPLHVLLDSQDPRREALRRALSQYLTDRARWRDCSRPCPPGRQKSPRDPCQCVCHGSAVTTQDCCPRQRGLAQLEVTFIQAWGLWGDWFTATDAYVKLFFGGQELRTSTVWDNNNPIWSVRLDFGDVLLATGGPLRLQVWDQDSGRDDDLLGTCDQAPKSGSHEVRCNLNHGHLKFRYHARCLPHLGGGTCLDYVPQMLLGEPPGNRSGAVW
In short: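 KHYG-1 NK cells (4 × 10^5/ml, RPMI + 0.1% BSA) given inhibitor up to 20 µM, 20 min at RT. K562 targets labeled with 75 µCi 51Cr for 90 min at 37 °C, added at effector:target 2:1, 4 h at 37 °C. % specific lysis from experimental, spontaneous and maximum release. Mean of triplicates ± SEM; inhibition relative to untreated control, DMSO vehicle control.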

Salmonella typhimurium = test: Mutagenic activity in Salmonella Typhimurium TA100 by Ames assay; format: toxicity, organism-based; conditions: salmonella enterica subsp. enterica serovar typhimurium
[3] = biological target: Pneumolysin (Streptococcus pneumoniae serotype 4 (strain ATCC BAA-334 / TIGR4)) (UniProt P0C2J9); test: Inhibition of Streptococcus pneumoniae pneumolysin-mediated lysis of sheep red blood cells
In short: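 Single-point test at 20 µM compound, using the perforin/SRBC turbidity format with pneumolysin in place of perforin. Compound in DMSO is preincubated with the lytic protein for at least 30 min. Sheep red blood cells in RBC buffer are then added, and absorbance at 650 nm is read at 0 min and after 15 min at 37 °C. Matching DMSO serves as negative control.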

[4] = biological target: T1, Perforin-1 (Homo sapiens); test: Inhibition of human CD3-CD56+ NK cell delivered perforin-mediated death of human K562 cells upto 20 uM preincubated for 30 mins with human CD3-CD56+ NK cell measured after 4 hrs by 51Cr release assay; format: cell-based
In short: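 Human CD3-CD56+ NK cells taken from donor buffy coats by Ficoll then negative MACS selection. Used same day or after up to 3 days in 100 U/mL IL-2. Up to 2 × 10^5 NK cells with inhibitor, DMSO or medium in RPMI 0.1% BSA, 30 min at RT. 1 × 10^4 51Cr-labeled K562 added, 4 h at 37 °C, % specific lysis, triplicates.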

[5] = biological target: T2, Tumor necrosis factor ligand superfamily member 6 (Homo sapiens) (UniProt P48023); test: Inhibition of Fas ligand-mediated death of human Jurkat T cells upto 20 uM after 30 mins by 51Cr release assay; format: cell-based
T2 sequence (whole entry): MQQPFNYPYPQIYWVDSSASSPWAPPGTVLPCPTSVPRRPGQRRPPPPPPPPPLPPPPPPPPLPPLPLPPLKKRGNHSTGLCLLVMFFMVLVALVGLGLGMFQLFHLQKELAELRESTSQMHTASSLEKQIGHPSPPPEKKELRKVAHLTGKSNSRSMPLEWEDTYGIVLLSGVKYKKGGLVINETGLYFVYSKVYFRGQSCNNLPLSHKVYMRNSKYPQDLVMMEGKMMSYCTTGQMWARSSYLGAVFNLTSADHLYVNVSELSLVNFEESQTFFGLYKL
In short: (§1)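 Fifty thousand 51Cr-labeled Jurkat cells preincubated with 20 µM final inhibitor for 30 min at 37 °C. Anti-Fas agonistic mAb CH11 or recombinant TRAIL, each at 250 ng/mL final, in RPMI with 1% BSA for 2 h. Controls were DMSO diluent and a non-inhibitor at the same concentration; SDS gave maximum release. Supernatant 51Cr γ-counted, triplicates, mean ± SEM.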

[6] = biological target: Tumor necrosis factor ligand superfamily member 10 (Homo sapiens) (UniProt P50591); test: Inhibition of recombinant TRAIL-mediated death of human Jurkat T cells upto 20 uM after 30 mins by 51Cr release assay; format: cell-based; in short: as §1
Chain of Tumor necrosis factor ligand superfamily member 10 (Homo sapiens) (P50591 whole entry): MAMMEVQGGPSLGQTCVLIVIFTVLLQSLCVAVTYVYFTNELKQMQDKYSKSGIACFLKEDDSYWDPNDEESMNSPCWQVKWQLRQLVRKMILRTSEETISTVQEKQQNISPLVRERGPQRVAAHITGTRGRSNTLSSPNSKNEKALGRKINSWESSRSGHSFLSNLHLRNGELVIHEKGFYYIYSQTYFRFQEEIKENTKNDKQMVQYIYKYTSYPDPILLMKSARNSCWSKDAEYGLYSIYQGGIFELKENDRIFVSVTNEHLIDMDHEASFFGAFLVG

Chain of Pneumolysin (Streptococcus pneumoniae serotype 4 (strain ATCC BAA-334 / TIGR4)) (P0C2J9 whole entry): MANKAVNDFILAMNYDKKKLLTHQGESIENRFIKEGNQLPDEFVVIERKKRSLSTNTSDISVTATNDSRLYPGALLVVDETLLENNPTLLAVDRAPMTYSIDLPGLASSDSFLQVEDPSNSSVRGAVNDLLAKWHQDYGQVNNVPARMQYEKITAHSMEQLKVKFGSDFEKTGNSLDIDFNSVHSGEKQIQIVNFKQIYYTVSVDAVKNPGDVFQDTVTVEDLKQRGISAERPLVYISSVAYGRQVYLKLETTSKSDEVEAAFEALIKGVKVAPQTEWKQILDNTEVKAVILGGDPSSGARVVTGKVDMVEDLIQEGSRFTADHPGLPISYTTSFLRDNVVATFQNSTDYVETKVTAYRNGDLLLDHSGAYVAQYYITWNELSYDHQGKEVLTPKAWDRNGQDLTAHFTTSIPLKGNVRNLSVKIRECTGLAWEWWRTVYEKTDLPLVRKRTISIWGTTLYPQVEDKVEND

## Cc1cc2c(c(=S)[nH]1)C(=O)O/C2=C\c1cc2ccccc2[nH]1
[1]
  viability at 24 h: 0%
[2]
  inhibition: 95%

## Cc1cc2c(c(=S)[nH]1)C(=O)O/C2=C\c1ccco1
Salmonella typhimurium
  Activity: Active

## Cc1cc2c(c(=S)[nH]1)C(=O)O/C2=C\c1csc2ccccc12
Salmonella typhimurium
  Activity: Not Active
[1]
  viability at 24 h: 88%
[2]
  inhibition: 63%

## Cc1cc2c(c(=S)[nH]1)C(=O)O/C2=C\c1ccc[nH]1
Salmonella typhimurium
  Activity: Not Active

## Cc1cc2c(c(=S)[nH]1)C(=O)O/C2=C\c1cccs1
Salmonella typhimurium
  Activity: Not Active

## COc1ccc2oc(/C=C3\OC(=O)c4c3cc(C)[nH]c4=S)cc2c1
[1]
  viability at 24 h: 0%
[2]
  inhibition: 100%

## Cc1cc2c(c(=O)[nH]1)C(=O)O/C2=C\c1cc2ccccc2s1
[1]
  viability at 24 h: 100%
[2]
  inhibition: 65%

## Cc1cc2c(c(=S)[nH]1)C(=O)O/C2=C\c1ccc(C)o1
[3]
  Activity: inactive
[4]
  inhibition: > 70%
Salmonella typhimurium
  Activity: Active
[5]
  Activity: inactive
[1]
  viability at 24 h: 72%
[6]
  Activity: inactive
[2]
  inhibition: 50%

## Cc1cc2c(c(=S)[nH]1)C(=O)O/C2=C\c1ccc(-c2ccccc2)s1
[1]
  viability at 24 h: 0%
[2]
  inhibition: 100%
